{"source": "ChEMBL document CHEMBL1145514", "about": "“Single-dose oral amoxicillin or linezolid for prophylaxis of experimental endocarditis due to vancomycin-susceptible and vancomycin-resistant Enterococcus faecalis” (Antimicrob Agents Chemother, 2007)", "key": {"[1]": {"system": "Enterococcus faecalis", "assay": "Antibacterial activity against vancomycin-susceptible Enterococcus faecalis 1209 challenged with 10 times ID90 bacterial size inoculum in Wistar rat assessed as infection at single administration of 2 to 3 g, po"}, "[2]": {"system": "Enterococcus faecalis", "assay": "Antibacterial activity against vancomycin-susceptible Enterococcus faecalis 309 challenged with 10 times ID90 bacterial size inoculum in Wistar rat assessed as infection at single administration of 2 to 3 g, po"}, "[3]": {"system": "Enterococcus faecalis", "assay": "Antibacterial activity against vancomycin-susceptible Enterococcus faecalis JH2-2 challenged with ID90 bacterial size inoculum in Wistar rat assessed as infection at single administration of 2 to 3 g, po", "type": "functional, organism-based", "method_in_brief": "(§1)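 Female Wistar rats (180–200 g) with catheter-induced sterile aortic vegetations. 24 h after catheterization, drug is delivered i.v. by pump at changing flow rates to mimic human serum kinetics of a single 2–3 g oral dose. Rats are challenged i.v. with the ID90 at peak serum concentration. Vegetations are cultured 72 h after prophylaxis ends; sterile = no growth (detection ≥2 log10 CFU/g).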"}, "[4]": {"system": "Enterococcus faecalis", "assay": "Antibacterial activity against vancomycin-resistant Enterococcus faecalis UCN41 challenged with 10 times ID90 bacterial size inoculum in Wistar rat assessed as infection at single administration of 600 mg, po", "type": "functional, organism-based", "method_in_brief": "(§2)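 Female Wistar rats (180 to 200 g) with catheter-induced sterile aortic vegetations; 24 h after catheterization, groups of 10 received prophylaxis by pump at changing flow rates mimicking human serum kinetics; controls got i.v. saline. I.v. challenge at peak serum drug level with ID90 or 10 times ID90. Vegetations cultured 72 h after prophylaxis ended; sterile if no growth, detection limit ≥2 log10 CFU/g.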"}, "[5]": {"assay": "Tmax in Enterococcus faecalis infected Wistar rat at single administration of 2 to 3 g, po", "type": "ADME, organism-based", "settings": "in vivo", "method_in_brief": "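Female Wistar rats (180-200 g) with catheter-induced sterile aortic vegetations; 24 h after catheterization, drug delivered by pump at changing flow rates to mimic human serum kinetics of a single 2-3 g oral dose. Serum levels in groups of 3-5 rats by agar diffusion bioassay (Bacillus subtilis ATCC 6633 indicator; detection limit 0.39 mg/liter); means ± SD.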"}, "[6]": {"assay": "Cmax in Enterococcus faecalis infected Wistar rat at single administration of 2 to 3 g, po", "type": "ADME, organism-based", "settings": "in vivo", "method_in_brief": "(§3)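 Catheterized female Wistar rats received pump-controlled i.v. infusion at changing flow rates simulating human serum kinetics of the oral regimen. Serum drug levels were measured by agar diffusion bioassay in groups of 3–5 animals. Indicator organisms were B. subtilis ATCC 6633 for amoxicillin (detection limit 0.39 mg/liter) and S. aureus ATCC 29213 for linezolid (detection limit 3.12 mg/liter). Values are means ± SD.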"}, "[7]": {"system": "Enterococcus faecalis", "assay": "Antibacterial activity against vancomycin-susceptible Enterococcus faecalis JH2-2 after 24 hrs by broth macrodilution method", "type": "functional"}, "[8]": {"system": "Enterococcus faecalis", "assay": "Antibacterial activity against vancomycin-resistant Enterococcus faecalis UCN41 challenged with ID90 bacterial size inoculum in Wistar rat assessed as infection at single administration of 2 to 3 g, po", "type": "functional, organism-based", "method_in_brief": "as §2"}, "[9]": {"system": "Enterococcus faecalis", "assay": "Antibacterial activity against vancomycin-susceptible Enterococcus faecalis 1209 after 24 hrs by broth macrodilution method", "type": "functional"}, "[10]": {"system": "Enterococcus faecalis", "assay": "Antibacterial activity against vancomycin-susceptible Enterococcus faecalis 309 after 24 hrs by broth macrodilution method", "type": "functional"}, "[11]": {"system": "Enterococcus faecalis", "assay": "Antibacterial activity against vancomycin-resistant Enterococcus faecalis UCN41 after 24 hrs by broth macrodilution method", "type": "functional"}, "[12]": {"system": "Rattus norvegicus", "assay": "T>MIC in Enterococcus faecalis infected Wistar rat at single administration of 2 to 3 g, po", "type": "ADME, organism-based", "settings": "in vivo", "method_in_brief": "as §3"}, "[13]": {"system": "Enterococcus faecalis", "assay": "Antibacterial activity against vancomycin-susceptible Enterococcus faecalis 309 challenged with ID90 bacterial size inoculum in Wistar rat assessed as infection at single administration of 2 to 3 g, po", "type": "functional, organism-based", "method_in_brief": "as §1"}, "[14]": {"assay": "Cmax in Enterococcus faecalis infected Wistar rat at 600 mg, po two consecutive administration every 12 hrs", "type": "ADME, organism-based", "design": "dose 600 mg, route oral", "settings": "in vivo", "method_in_brief": "as §3"}, "[15]": {"assay": "Tmax in Enterococcus faecalis infected Wistar rat at single administration of 600 mg, po", "type": "ADME, organism-based", "settings": "in vivo", "method_in_brief": "(§4)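 Female Wistar rats (180–200 g) with sterile aortic vegetations from a carotid catheter received drug 24 h later by pump at changing flow rates, mimicking human serum kinetics of 600 mg oral doses every 12 h. Serum levels were measured in groups of three to five rats by agar diffusion bioassay (S. aureus ATCC 29213 indicator; detection limit 3.12 mg/liter).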"}, "[16]": {"system": "Rattus norvegicus", "assay": "T>MIC in Enterococcus faecalis infected Wistar rat at single administration of 600 mg, po", "type": "ADME, organism-based", "settings": "in vivo", "method_in_brief": "as §3"}, "[17]": {"system": "Rattus norvegicus", "assay": "T>MIC in Enterococcus faecalis infected Wistar rat at 600 mg, po two consecutive administration every 12 hrs", "type": "ADME, organism-based", "settings": "in vivo", "method_in_brief": "as §3"}, "[18]": {"assay": "Cmax in Enterococcus faecalis infected Wistar rat at 600 mg, po four consecutive administration every 12 hrs", "type": "ADME, organism-based", "design": "dose 600 mg, route oral", "settings": "in vivo", "method_in_brief": "as §3"}, "[19]": {"assay": "Tmax in Enterococcus faecalis infected Wistar rat at 600 mg, po four consecutive administration every 12 hrs", "type": "ADME, organism-based", "settings": "in vivo", "method_in_brief": "as §4"}, "[20]": {"assay": "Cmax in Enterococcus faecalis infected Wistar rat at single administration of 600 mg, po", "type": "ADME, organism-based", "design": "dose 600 mg, route oral", "settings": "in vivo", "method_in_brief": "as §3"}, "[21]": {"system": "Rattus norvegicus", "assay": "T>MIC in Enterococcus faecalis infected Wistar rat at 600 mg, po four consecutive administration every 12 hrs", "type": "ADME, organism-based", "settings": "in vivo", "method_in_brief": "as §3"}, "[22]": {"assay": "Tmax in Enterococcus faecalis infected Wistar rat at 600 mg, po two consecutive administration every 12 hrs", "type": "ADME, organism-based", "settings": "in vivo", "method_in_brief": "as §4"}, "[23]": {"system": "Enterococcus faecalis", "assay": "Antibacterial activity against vancomycin-susceptible Enterococcus faecalis JH2-2 challenged with ID90 bacterial size inoculum in Wistar rat assessed as infection at single administration 1 g, iv", "type": "functional, organism-based", "method_in_brief": "as §2"}, "[24]": {"assay": "Cmax in Enterococcus faecalis infected Wistar rat at single administration of 1 g, iv", "type": "ADME, organism-based", "design": "dose 1 g, route intravenous", "settings": "in vivo", "method_in_brief": "(§5)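 Serum drug levels in rats receiving human-kinetics simulation by pump, measured in groups of three to five animals by agar diffusion bioassay with Bacillus subtilis ATCC 6633 as indicator; detection limit 1.76 mg/liter; linear standard curves. Values as means ± SD.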"}, "[25]": {"system": "Rattus norvegicus", "assay": "T>MIC in Enterococcus faecalis infected Wistar rat at single administration of 1 g, iv", "type": "ADME, organism-based", "settings": "in vivo", "method_in_brief": "as §5"}, "[26]": {"system": "Enterococcus faecalis", "assay": "Antibacterial activity against vancomycin-resistant Enterococcus faecalis UCN41 challenged with ID90 bacterial size inoculum in Wistar rat assessed as infection at single administration of 1 g, iv", "type": "functional, organism-based", "method_in_brief": "as §2"}, "[27]": {"assay": "Tmax in Enterococcus faecalis infected Wistar rat at single administration of 1 g, iv", "type": "ADME, organism-based", "settings": "in vivo", "method_in_brief": "as §5"}, "[28]": {"settings": "Enterococcus faecalis, 1209, 24 h"}, "[29]": {"settings": "Enterococcus faecalis, 309, 24 h"}}, "note": "Activity calls are given as the source filed them. No cut-off for these calls is given here.", "data": [{"molecule": "CC1(C)S[C@@H]2[C@H](NC(=O)[C@H](N)c3ccc(O)cc3)C(=O)N2[C@H]1C(=O)O", "note": "[AMOXICILLIN]", "values": [{"measurement": "Activity", "setting": "[1]", "value": "Active"}, {"measurement": "Activity", "setting": "[2]", "value": "Active"}, {"measurement": "Activity", "setting": "[3]", "value": "Active"}, {"measurement": "Activity", "setting": "[4]", "value": "Active"}, {"measurement": "Tmax", "setting": "[5]", "value": 2, "unit": "h"}, {"measurement": "Cmax", "setting": "[6]", "value": 29400, "unit": "ng/mL"}, {"measurement": "MIC", "setting": "[7]; JH2-2, 24 h", "value": 0.25, "unit": "µg/mL"}, {"measurement": "Activity", "setting": "[8]", "value": "Active"}, {"measurement": "MIC", "setting": "[9]; [28]", "value": 1, "unit": "µg/mL"}, {"measurement": "MIC", "setting": "[10]; [29]", "value": 0.5, "unit": "µg/mL"}, {"measurement": "MIC", "setting": "[11]; UCN41, 24 h", "value": 0.25, "unit": "µg/mL"}, {"measurement": "T>MIC", "setting": "[12]", "value": 12, "unit": "h"}, {"measurement": "Activity", "setting": "[13]", "value": "Active"}]}, {"molecule": "CC(=O)NC[C@H]1CN(c2ccc(N3CCOCC3)c(F)c2)C(=O)O1", "note": "[LINEZOLID]", "values": [{"measurement": "Cmax", "setting": "[14]", "value": 18600, "unit": "ng/mL"}, {"measurement": "Tmax", "setting": "[15]", "value": 1, "unit": "h"}, {"measurement": "T>MIC", "setting": "[16]", "value": 12, "unit": "h"}, {"measurement": "T>MIC", "setting": "[17]", "value": 24, "unit": "h"}, {"measurement": "Activity", "setting": "[4]", "value": "inactive"}, {"measurement": "Cmax", "setting": "[18]", "value": 19300, "unit": "ng/mL"}, {"measurement": "Tmax", "setting": "[19]", "value": 1, "unit": "h"}, {"measurement": "Cmax", "setting": "[20]", "value": 17500, "unit": "ng/mL"}, {"measurement": "T>MIC", "setting": "[21]", "value": 48, "unit": "h"}, {"measurement": "Tmax", "setting": "[22]", "value": 1, "unit": "h"}]}, {"molecule": "CN[C@H](CC(C)C)C(=O)N[C@H]1C(=O)N[C@@H](CC(N)=O)C(=O)N[C@H]2C(=O)N[C@H]3C(=O)N[C@H](C(=O)N[C@H](C(=O)O)c4cc(O)cc(O)c4-c4cc3ccc4O)[C@H](O)c3ccc(c(Cl)c3)Oc3cc2cc(c3O[C@@H]2O[C@H](CO)[C@@H](O)[C@H](O)[C@H]2O[C@H]2C[C@](C)(N)[C@H](O)[C@H](C)O2)Oc2ccc(cc2Cl)[C@H]1O", "note": "[VANCOMYCIN]", "values": [{"measurement": "Activity", "setting": "[23]", "value": "Active"}, {"measurement": "Cmax", "setting": "[24]", "value": 37800, "unit": "ng/mL"}, {"measurement": "MIC", "setting": "[7]; JH2-2, 24 h", "value": 1, "unit": "µg/mL"}, {"measurement": "MIC", "setting": "[9]; [28]", "value": 4, "unit": "µg/mL"}, {"measurement": "MIC", "setting": "[10]; [29]", "value": 4, "unit": "µg/mL"}, {"measurement": "MIC", "setting": "[11]; UCN41, 24 h", "value": "> 256", "unit": "µg/mL"}, {"measurement": "T>MIC", "setting": "[25]", "value": 12, "unit": "h"}, {"measurement": "Activity", "setting": "[26]", "value": "inactive"}, {"measurement": "Tmax", "setting": "[27]", "value": 0.5, "unit": "h"}]}, {"molecule": "GENTAMICIN", "values": [{"measurement": "MIC", "setting": "[7]", "value": 2, "unit": "µg/mL"}, {"measurement": "MIC", "setting": "[9]", "value": 16, "unit": "µg/mL"}, {"measurement": "MIC", "setting": "[10]", "value": 64, "unit": "µg/mL"}, {"measurement": "MIC", "setting": "[11]", "value": 1, "unit": "µg/mL"}]}]}
